We go through six compounds from ChEMBL document CHEMBL3102835, “Dimeric unnatural polyproline-rich peptides with enhanced antibacterial activity” (Bioorg Med Chem Lett, 2014).

In brackets after ≈: the same amount, converted by molar mass.

The test system of data set [1] is Escherichia coli. Put plainly: Antibacterial activity against Escherichia coli ATCC 25922 assessed as release of beta-galactosidase at 5 times MIC after 1 hr relative to control. The class given is functional.
Data set [2] relates to Escherichia coli. The experiment in a line: Antibacterial activity against Escherichia coli by broth microdilution method. The class given is functional. In short, it runs like this:
(§1)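 Broth microdilution. E. coli ATCC 25922 or S. aureus ATCC 25923 grown to mid-exponential phase in TSB at 37 °C, 200 rpm. MIC taken as the lowest concentration with no growth.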
Background: In broth dilution the organism is exposed to a series of concentrations in liquid medium.

Data set [3] relates to Staphylococcus aureus. The experiment in a line: Antibacterial activity against Staphylococcus aureus by broth microdilution method. The class given is functional. In short, it runs like this: as §1
The subject of data set [4] is Escherichia coli. The experiment in a line: Antibacterial activity against Escherichia coli ATCC 25922 assessed as release of beta-galactosidase after 1 hr relative to control. It counts as functional. The essentials: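 Cells washed twice in TSB, then exposed to peptide at 1× or 5× MIC for 1 h at 37 °C. Supernatant collected by cold centrifugation and mixed with ONPG. Release expressed versus buffer control.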

Data set [5] is described as follows: Toxicity in human RBC assessed as hemolysis by measuring hemoglobin release at 1 uM after 1 hr. It counts as cell-based. The note with it: erythrocyte. In short, it runs like this:
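Fresh human RBCs from healthy volunteers, washed three times in PBS pH 7.4 and used as an 8% (v/v) suspension. Mixed with two-fold serial peptide dilutions and incubated 1 h at 37 °C. Positive controls were melittin and 1% Triton X-100.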

Data set [6] deals with Escherichia coli. The experiment in a line: Drug uptake in Escherichia coli ATCC 25922 assessed as increase in cellular fluorescence at 10 uM after 6 hrs by confocal microscopic analysis. Conditions: in vivo; call rule not given here. It counts as ADME, organism-based. The essentials:
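E. coli ATCC 25922 grown to mid-exponential phase in MHB at 37 °C, pelleted and resuspended in fresh MHB. Exposed to 10 µM fluorescein-labelled peptide or buffer for 10 min, 1 h or 6 h at 37 °C. Cells washed in PBS, fixed in 10% formalin, stained with 1 µM Hoechst, mounted on poly-lysine coverslips. Confocal imaging at equal laser intensity.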

Data set [7] relates to Escherichia coli. The experiment in a line: Antibacterial activity against Escherichia coli ATCC 25922 assessed as release of beta-galactosidase at 20 µM after 1 hr relative to control.

The term MIC denotes the lowest concentration that inhibits growth of the organism. A higher MIC goes with weaker potency. As for `CC(C)COC1C[C@@H](C(=O)N2CC(OCCCNC(=N)N)C[C@H]2C(=O)N2CC(OCCCNC(=N)N)C[C@H]2C(=O)N2CC(OCC(C)C)C[C@H]2C(=O)N2CC(OCCCNC(=N)N)C[C@H]2C(=O)N2CC(OCCCNC(=N)N)C[C@H]2C(=O)N2CC(OCC(C)C)C[C@H]2C(=O)N2CC(OCCCNC(=N)N)C[C@H]2C(=O)N2CC(OCCCNC(=N)N)C[C@H]2C(=O)N2CC(OCC(C)C)C[C@H]2C(=O)N2CC(OCCCNC(=N)N)C[C@H]2C(=O)N2CC(OCCCNC(=N)N)C[C@H]2C(=O)N2CC(OCC(C)C)C[C@H]2C(N)=O)N(C(=O)CNC(=O)c2ccc(-c3c4ccc(=O)cc-4oc4cc(O)ccc34)c(C(=O)O)c2)C1` (stereo not given in full), the “fold change (FC)” value in data set [1] turned out to be 3. Moreover, the MIC in data set [2] stood at 4 µM (≈ 11.9 µg/mL); in data set [3] it was 12 µM (≈ 35.7 µg/mL).
For the compound `CC[C@H](C)[C@H](NC(=O)CN)C(=O)NCC(=O)N[C@@H](C)C(=O)N[C@H](C(=O)N[C@@H](CC(C)C)C(=O)N[C@@H](CCCCN)C(=O)N[C@H](C(=O)N[C@@H](CC(C)C)C(=O)N[C@H](C(=O)N[C@H](C(=O)NCC(=O)N[C@@H](CC(C)C)C(=O)N1CCC[C@H]1C(=O)N[C@@H](C)C(=O)N[C@@H](CC(C)C)C(=O)N[C@H](C(=O)N[C@@H](CO)C(=O)N[C@@H](Cc1c[nH]c2ccccc12)C(=O)N[C@H](C(=O)N[C@@H](CCCCN)C(=O)N[C@@H](CCCNC(=N)N)C(=O)N[C@@H](CCCCN)C(=O)N[C@@H](CCCNC(=N)N)C(=O)N[C@@H](CCC(N)=O)C(=O)N[C@@H](CCC(N)=O)C(N)=O)[C@@H](C)CC)[C@@H](C)CC)[C@@H](C)O)[C@@H](C)O)C(C)C)C(C)C` [MELITTIN], the “fold change (FC)” value in data set [4] stood at 8. The Activity entry in data set [5] is “Toxic”.
Consider `CC(=O)NCC(=O)N(CCCCC(=O)NCCCC(=O)N1CC(OCC(C)C)C[C@H]1C(=O)N1CC(OCCCNC(=N)N)C[C@H]1C(=O)N1CC(OCCCNC(=N)N)C[C@H]1C(=O)N1CC(OCC(C)C)C[C@H]1C(=O)N1CC(OCCCNC(=N)N)C[C@H]1C(=O)N1CC(OCCCNC(=N)N)C[C@H]1C(=O)N1CC(OCC(C)C)C[C@H]1C(=O)N1CC(OCCCNC(=N)N)C[C@H]1C(=O)N1CC(OCCCNC(=N)N)C[C@H]1C(=O)N1CC(OCC(C)C)C[C@H]1C(N)=O)CCCCC(=O)NCCCC(=O)N1CC(OCC(C)C)C[C@H]1C(=O)N1CC(OCCCNC(=N)N)C[C@H]1C(=O)N1CC(OCCCNC(=N)N)C[C@H]1C(=O)N1CC(OCC(C)C)C[C@H]1C(=O)N1CC(OCCCNC(=N)N)C[C@H]1C(=O)N1CC(OCCCNC(=N)N)C[C@H]1C(=O)N1CC(OCC(C)C)C[C@H]1C(=O)N1CC(OCCCNC(=N)N)C[C@H]1C(=O)N1CC(OCCCNC(=N)N)C[C@H]1C(=O)N1CC(OCC(C)C)C[C@H]1C(N)=O` (stereo not given in full), for which the MIC was determined as 1 µM (≈ 4.39 µg/mL) in data set [2] and 4 µM (≈ 17.5 µg/mL) in data set [3].
For the compound `CC(C)COC1C[C@@H](C(=O)N2CC(OCCCNC(=N)N)C[C@H]2C(=O)N2CC(OCCCNC(=N)N)C[C@H]2C(=O)N2CC(OCC(C)C)C[C@H]2C(=O)N2CC(OCCCNC(=N)N)C[C@H]2C(=O)N2CC(OCCCNC(=N)N)C[C@H]2C(=O)N2CC(OCC(C)C)C[C@H]2C(=O)N2CC(OCCCNC(=N)N)C[C@H]2C(=O)N2CC(OCCCNC(=N)N)C[C@H]2C(=O)N2C[C@@H](OCC(C)C)CC2C(N)=O)N(C(=O)CNC(=O)c2ccc(-c3c4ccc(=O)cc-4oc4cc(O)ccc34)c(C(=O)O)c2)C1` (stereo not given in full), the Drug uptake entry in data set [6] is given as “Active”. Moreover, the MIC in data set [2] and in data set [3] was 60 µM (≈ 143 µg/mL) in each case. For the same compound, the “fold change (FC)” value in data set [7] is reported as 3.
On to `CC(=O)NCC(=O)N(CCCCC(=O)NCC(=O)N1CC(OCC(C)C)C[C@H]1C(=O)N1CC(OCCCNC(=N)N)C[C@H]1C(=O)N1CC(OCCCNC(=N)N)C[C@H]1C(=O)N1CC(OCC(C)C)C[C@H]1C(=O)N1CC(OCCCNC(=N)N)C[C@H]1C(=O)N1CC(OCCCNC(=N)N)C[C@H]1C(=O)N1CC(OCC(C)C)C[C@H]1C(=O)N1CC(OCCCNC(=N)N)C[C@H]1C(=O)N1CC(OCCCNC(=N)N)C[C@H]1C(=O)N1CC(OCC(C)C)C[C@H]1C(N)=O)CCCCC(=O)NCC(=O)N1CC(OCC(C)C)C[C@H]1C(=O)N1CC(OCCCNC(=N)N)C[C@H]1C(=O)N1CC(OCCCNC(=N)N)C[C@H]1C(=O)N1CC(OCC(C)C)C[C@H]1C(=O)N1CC(OCCCNC(=N)N)C[C@H]1C(=O)N1CC(OCCCNC(=N)N)C[C@H]1C(=O)N1CC(OCC(C)C)C[C@H]1C(=O)N1CC(OCCCNC(=N)N)C[C@H]1C(=O)N1CC(OCCCNC(=N)N)C[C@H]1C(=O)N1CC(OCC(C)C)C[C@H]1C(N)=O` (stereo not given in full), for which the values for the MIC in data set [2] and in data set [3] were 1 µM (≈ 4.33 µg/mL) and 2 µM (≈ 8.66 µg/mL), respectively.
Regarding `CC(=O)NCC(=O)N(CCCCC(=O)NCCC(=O)N1CC(OCC(C)C)C[C@H]1C(=O)N1CC(OCCCNC(=N)N)C[C@H]1C(=O)N1CC(OCCCNC(=N)N)C[C@H]1C(=O)N1CC(OCC(C)C)C[C@H]1C(=O)N1CC(OCCCNC(=N)N)C[C@H]1C(=O)N1CC(OCCCNC(=N)N)C[C@H]1C(=O)N1CC(OCC(C)C)C[C@H]1C(=O)N1CC(OCCCNC(=N)N)C[C@H]1C(=O)N1CC(OCCCNC(=N)N)C[C@H]1C(=O)N1CC(OCC(C)C)C[C@H]1C(N)=O)CCCCC(=O)NCCC(=O)N1CC(OCC(C)C)C[C@H]1C(=O)N1CC(OCCCNC(=N)N)C[C@H]1C(=O)N1CC(OCCCNC(=N)N)C[C@H]1C(=O)N1CC(OCC(C)C)C[C@H]1C(=O)N1CC(OCCCNC(=N)N)C[C@H]1C(=O)N1CC(OCCCNC(=N)N)C[C@H]1C(=O)N1CC(OCC(C)C)C[C@H]1C(=O)N1CC(OCCCNC(=N)N)C[C@H]1C(=O)N1CC(OCCCNC(=N)N)C[C@H]1C(=O)N1CC(OCC(C)C)C[C@H]1C(N)=O` (stereo not given in full), the results for the MIC in data set [2] and in data set [3] were 4 µM (≈ 17.4 µg/mL) and 8 µM (≈ 34.9 µg/mL), respectively.
